Measured values from ChEMBL document CHEMBL1134278, “Design, synthesis, and biological activity of methoctramine-related polyamines as putative G(i) protein activators” (J Med Chem, 2001).

What was measured:
[1] = organism: Cavia porcellus; experiment: Antagonist affinity, in electrically paced (1 Hz) guinea pig left atria using N-dodecyl lysine amide as agonist
[2] = organism: Cavia porcellus; experiment: Antagonist affinity, in electrically paced (1 Hz) guinea pig left atria using the APE as agonist; assay type: functional
In short: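 Driven guinea pig left atria paced at 1 Hz, with cumulative agonist concentration–response curves. Each antagonist was tested at one concentration, 0.1 µM, incubated 1 h. pK_B was calculated from the dose ratio as −log{[antagonist]/(DR−1)}. Mean ± SE of four experiments.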

[3] = organism: Cavia porcellus; experiment: Antagonist affinity, in electrically paced (1 Hz) guinea pig left atria using 1'-[8-(1-(2-methoxy -benzyl)-[4,4']bipiperidinyl)-octyl]-1-(2-methoxy-benzyl)-[4,4']biiperidinyl as agonist; assay type: functional
In short: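 Driven guinea pig left atria paced at 1 Hz. Each antagonist was tested at one concentration, 0.1 µM, incubated 1 h. One tissue received the antagonist and a second untreated tissue served as control, each giving a cumulative agonist concentration–response curve. pK_B = −log{[antagonist]/(DR−1)}. Mean ± SE of four experiments.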

[4] = biological target: T1, Muscarinic acetylcholine receptor M1 (Homo sapiens) (UniProt P11229); experiment: Affinity for human M1 cloned muscarinic receptor subtype expressed in CHO-K1 cells at a concentration of 10 uM; assay type: cell-based
T1 sequence (whole entry): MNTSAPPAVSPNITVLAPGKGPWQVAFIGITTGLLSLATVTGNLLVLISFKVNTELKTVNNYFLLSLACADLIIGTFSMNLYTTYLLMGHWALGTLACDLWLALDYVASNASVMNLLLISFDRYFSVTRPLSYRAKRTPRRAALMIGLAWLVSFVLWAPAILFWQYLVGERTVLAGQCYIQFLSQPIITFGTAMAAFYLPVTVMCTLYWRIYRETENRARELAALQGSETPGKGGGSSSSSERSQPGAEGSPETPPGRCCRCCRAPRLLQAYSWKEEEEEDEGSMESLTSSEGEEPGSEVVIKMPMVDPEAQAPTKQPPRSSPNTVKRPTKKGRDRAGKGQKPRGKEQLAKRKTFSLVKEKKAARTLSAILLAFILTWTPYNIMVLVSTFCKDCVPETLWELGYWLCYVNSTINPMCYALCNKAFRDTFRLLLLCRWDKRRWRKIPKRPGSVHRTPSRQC

[5] = organism: Cavia porcellus; experiment: Inotropic responses, induced by the compound in electrically paced (Hz) guinea pig left atria; assay type: functional
In short: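 Left atria from guinea pig were electrically driven at 1 Hz, and negative inotropic effect was recorded. Cumulative concentration–response curves were run, with arecaidine propargyl ester (APE) as the muscarinic agonist reference. EC50 came from nonlinear regression curve fitting as the mean ± SE of at least four independent experiments.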

[6] = biological target: T2, Muscarinic acetylcholine receptor M3 (Homo sapiens, UniProt P20309); experiment: Affinity for human M3 cloned muscarinic receptor subtype expressed in CHO-K1 cells at a concentration of 10 uM; assay type: cell-based
Target sequence in this assay (P20309 whole entry, looked up): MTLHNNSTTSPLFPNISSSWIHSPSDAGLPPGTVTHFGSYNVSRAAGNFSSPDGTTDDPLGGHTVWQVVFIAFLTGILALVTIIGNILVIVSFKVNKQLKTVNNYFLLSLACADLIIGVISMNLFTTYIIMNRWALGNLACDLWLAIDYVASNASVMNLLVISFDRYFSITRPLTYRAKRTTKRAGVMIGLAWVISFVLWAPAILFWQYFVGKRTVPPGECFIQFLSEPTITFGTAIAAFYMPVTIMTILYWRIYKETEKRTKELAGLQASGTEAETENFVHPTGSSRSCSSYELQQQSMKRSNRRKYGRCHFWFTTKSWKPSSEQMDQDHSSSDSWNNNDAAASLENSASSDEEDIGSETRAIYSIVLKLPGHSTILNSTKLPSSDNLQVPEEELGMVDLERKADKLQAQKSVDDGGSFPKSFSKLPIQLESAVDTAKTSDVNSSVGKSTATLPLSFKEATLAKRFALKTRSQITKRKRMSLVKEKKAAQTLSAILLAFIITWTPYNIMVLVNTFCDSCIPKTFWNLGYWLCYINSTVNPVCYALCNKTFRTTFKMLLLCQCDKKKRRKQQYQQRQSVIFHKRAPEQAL

[7] = biological target: T3, Muscarinic acetylcholine receptor M2 (Homo sapiens) (UniProt P08172); experiment: Affinity for human muscarinic acetylcholine receptor M2 expressed in CHO-K1 cells at a concentration of 10 uM; assay type: cell-based
T3 sequence (whole entry): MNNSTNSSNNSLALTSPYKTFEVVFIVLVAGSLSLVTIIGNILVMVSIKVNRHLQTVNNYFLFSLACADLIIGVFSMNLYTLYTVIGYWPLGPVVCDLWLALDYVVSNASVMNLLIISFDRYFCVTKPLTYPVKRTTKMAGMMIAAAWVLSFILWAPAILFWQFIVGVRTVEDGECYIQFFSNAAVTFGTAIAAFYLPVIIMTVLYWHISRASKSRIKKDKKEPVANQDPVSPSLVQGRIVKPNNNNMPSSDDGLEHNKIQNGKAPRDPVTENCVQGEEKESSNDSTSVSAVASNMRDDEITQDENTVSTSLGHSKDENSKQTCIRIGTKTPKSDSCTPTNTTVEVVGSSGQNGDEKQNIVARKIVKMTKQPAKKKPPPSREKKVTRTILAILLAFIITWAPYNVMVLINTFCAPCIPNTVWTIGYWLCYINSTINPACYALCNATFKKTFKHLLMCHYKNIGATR

[8] = organism: Cavia porcellus; experiment: Inotropic response relative to APE (APE = 100) in electrically paced (Hz) guinea pig left atria; assay type: functional
[9] = biological target: T4, Muscarinic acetylcholine receptor M4 (Homo sapiens) (UniProt P08173); experiment: Affinity for human M4 cloned muscarinic receptor subtype expressed in CHO-K1 cells at a concentration of 10 uM; assay type: cell-based
T4 sequence (whole entry): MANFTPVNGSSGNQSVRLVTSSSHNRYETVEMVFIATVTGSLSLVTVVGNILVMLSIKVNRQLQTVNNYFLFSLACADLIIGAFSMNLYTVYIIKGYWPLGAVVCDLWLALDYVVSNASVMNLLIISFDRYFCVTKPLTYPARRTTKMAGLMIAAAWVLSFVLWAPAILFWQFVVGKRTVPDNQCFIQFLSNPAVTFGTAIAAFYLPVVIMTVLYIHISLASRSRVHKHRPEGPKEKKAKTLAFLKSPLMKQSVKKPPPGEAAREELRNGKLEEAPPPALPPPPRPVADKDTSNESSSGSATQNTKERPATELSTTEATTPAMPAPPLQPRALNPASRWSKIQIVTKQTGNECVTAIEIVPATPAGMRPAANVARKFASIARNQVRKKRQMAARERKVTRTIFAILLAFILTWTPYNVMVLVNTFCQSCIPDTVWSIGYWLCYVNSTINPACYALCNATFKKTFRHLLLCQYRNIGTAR

[10] = biological target: T5, Muscarinic acetylcholine receptor M5 (Homo sapiens) (UniProt P08912); experiment: Affinity for human muscarinic acetylcholine receptor M5 subtype expressed in CHO-K1 cells at a concentration of 10 uM; assay type: cell-based
T5 sequence (whole entry): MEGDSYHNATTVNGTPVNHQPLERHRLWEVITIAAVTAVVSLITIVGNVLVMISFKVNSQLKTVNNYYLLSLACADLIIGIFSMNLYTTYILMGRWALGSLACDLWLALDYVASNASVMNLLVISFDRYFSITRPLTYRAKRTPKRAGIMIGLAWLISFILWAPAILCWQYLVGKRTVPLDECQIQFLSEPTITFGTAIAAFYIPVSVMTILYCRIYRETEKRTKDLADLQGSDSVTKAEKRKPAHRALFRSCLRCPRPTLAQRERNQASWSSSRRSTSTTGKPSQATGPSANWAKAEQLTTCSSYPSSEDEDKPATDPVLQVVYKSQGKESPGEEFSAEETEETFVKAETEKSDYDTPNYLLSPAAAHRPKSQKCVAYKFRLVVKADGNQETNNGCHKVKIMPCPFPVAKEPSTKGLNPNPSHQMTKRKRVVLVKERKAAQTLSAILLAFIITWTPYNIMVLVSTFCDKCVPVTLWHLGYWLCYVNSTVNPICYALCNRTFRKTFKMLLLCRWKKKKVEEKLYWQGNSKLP

[11] = biological target: T6, Muscarinic acetylcholine receptor M1 (Homo sapiens, UniProt P11229); experiment: Affinity for human M1 cloned muscarinic receptor subtype expressed in CHO-K1 cells; assay type: cell-based
T6 sequence (P11229 whole entry): T1 sequence (whole entry)
In short: (§1)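 Radioligand displacement of [³H]NMS in CHO-K1 cells expressing human cloned muscarinic M1–M5 receptors. IC50 values were converted to Ki with the Cheng–Prusoff equation. Results are means ± SE of two to three experiments, each run in triplicate.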

[12] = biological target: T7, Muscarinic acetylcholine receptor M2 (Homo sapiens, UniProt P08172); experiment: biochemical
T7 sequence (P08172 whole entry): T3 sequence (whole entry)

[13] = biological target: T8, Muscarinic acetylcholine receptor M5 (Homo sapiens, UniProt P08912); experiment: Affinity for human muscarinic acetylcholine receptor M5 subtype expressed in CHO-K1 cells; assay type: cell-based
T8 sequence (P08912 whole entry): T5 sequence (whole entry)
In short: as §1

[14] = biological target: T2, Muscarinic acetylcholine receptor M3; experiment: Affinity for human M3 cloned muscarinic receptor subtype expressed in CHO-K1 cells; assay type: cell-based
In short: as §1
Target sequence in this assay (P20309 whole entry): as the sequence (P20309 whole entry, looked up) above

[15] = biological target: T9, Muscarinic acetylcholine receptor M4 (Homo sapiens, UniProt P08173); experiment: Affinity for human M4 cloned muscarinic receptor subtype expressed in CHO-K1 cells; assay type: cell-based
T9 sequence (P08173 whole entry): T4 sequence (whole entry)
In short: as §1

[16] = biological target: T7, Muscarinic acetylcholine receptor M2; experiment: Binding affinity against muscarinic acetylcholine receptor M2

Structure (SMILES)	Reduction [4]	EC50 [5]	Reduction [6]	Reduction [7]	Reduction [9]	Reduction [10]	Relative efficacy [8]	further results
CN1[C@@H]2CC[C@H]1C[C@@H](OC(=O)C(CO)c1ccccc1)C2 (some centres not stated) [ATROPINE]								pKB [1]: 7.45; pKB [2]: 9.15; pKB [3]: 7.18
COc1ccccc1CN1CCC(C2CCN(C)CC2)CC1	17%	0.603 nM	12%	35%	25%	25%	70	
COc1ccccc1CN1CCC(C2CCN(C(C)=O)CC2)CC1		1.29 nM					79	
C#CCOC(=O)C1=CCCN(C)C1 [ARECAIDINE PROPARGYL ESTER]		7.08 nM					100	

Further compounds by falling EC50 [5], results first:

Reduction [4]	EC50 [5]	Reduction [6]	Reduction [7]	Reduction [9]	Reduction [10]	Structure (SMILES)	Relative efficacy [8]	further results
22%	0.525 nM	12%	49%	28%	29%	COc1ccccc1CN1CCC(C2CCNCC2)CC1	75	
	0.398 nM					COc1ccccc1CN1CCC(C2CCN(C(=O)CCCCCCC(=O)N3CCC(C4CCN(Cc5ccccc5OC)CC4)CC3)CC2)CC1 [PIPERTRAMINE AMIDE]	85	Ki [11]: 108 nM; Ki [12]: 9.2 nM; Ki [13]: 183 nM; Ki [14]: 97.2 nM; Ki [15]: 16.6 nM
17%	0.339 nM	17%	13%	0%	24%	CCCCCCCCCCCCNC(CCCCN)C(N)=O (configuration not stated)	82	
	0.224 nM					COc1ccccc1CN1CCC(C2CCN(CCCCCCCCN3CCC(C4CCN(Cc5ccccc5OC)CC4)CC3)CC2)CC1 [PIPERTRAMINE]	84	Ki [11]: 19.8 nM; Ki [16]: 8.6 nM; Ki [13]: 105 nM; Ki [14]: 422 nM; Ki [15]: 15.3 nM
